Inhibition of the nicotinamide effect data for 27 molecules are collected here from PubChem BioAssay AID775 (SRMLSC, 2007).

In all, about 130,000 compounds went through this assay and about 900 (0.69%) were called active. What follows is part of a selection rich in actives, with near analogues and random picks from the rest. Unmarked numbers belong to inactive results.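 How the source made its calls: active means inhibition above a set limit, placed 3 SD over the median of all compounds (cut at about 26% in these data); inactive means the rest.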

This test can be described thus: rescue of nicotinamide-shortened yeast lifespan – S. cerevisiae, OD615, primary screen (AID 775).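 Further: 0% = nicotinamide-treated wells and 100% = cells grown without nicotinamide.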 The conditions noted are these: S. cerevisiae growth with nicotinamide, at 10 µM, active compounds read high, deaD strain in restrictive glucose medium. In a few lines: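 Material: Modified budding yeast, DeaD strain | Medium: Restrictive glucose medium | Probe or stimulus: 1.5 mM nicotinamide | Dosing: Single dose 10 µM compound, 0.25% DMSO | Times: 48 h at 30 °C | Technique: OD615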
Consider `COc1cc(OC)c(-n2c(C)cc(C=O)c2C)cc1Cl`, for which the inhibition of the nicotinamide effect was 39.8% (active).

For `COc1cc(OC)nc(S(C)(=O)=O)n1`, the inhibition of the nicotinamide effect is 2.39%. With `O=C(CCCN1C(=O)/C(=C/c2ccco2)SC1=S)Nc1ccccc1` the figure was 4.28%. On to `NS(=O)(=O)c1ccc(CCNC(=S)Nc2ccc(S(N)(=O)=O)cc2)cc1`, for which the inhibition of the nicotinamide effect was 1.53%. Turning to `Cc1ccccc1NC(=O)c1ccccc1`, the inhibition of the nicotinamide effect was 43.2% (active). The same measure for `COc1cc(OC)c(-n2cc(-c3ccc(Cl)cc3)[nH]c2=O)cc1Cl`: -0.64%; for `Cc1ccc(NC(=O)CCC(=O)N/N=C/c2ccco2)c(C)c1`: 0.43%; for `O=C(NCc1ccccc1Cl)C1CCC(CNc2c(N3CCCCC3)c(=O)c2=O)CC1` (configuration not stated): 3.91%. Consider `COC(=O)C1=NNC2(c3ccc(C)cc3)C(=O)N(c3cccc(C)c3C)C(=O)C12` (configuration not stated), for which the inhibition of the nicotinamide effect was 14.3%. Regarding `O=C(Cc1ccccc1)NNC1CC(=O)N(c2ccc(Br)cc2)C1=O` (configuration not stated), the inhibition of the nicotinamide effect is -4.42%.

Regarding `Cc1nc2ccccc2n1CC(=O)N/N=C/c1cccs1`, the inhibition of the nicotinamide effect was 2.27%.

For `Cc1ccc(NN=C2C(=O)OC(C)(C)OC2=O)c(C)c1`, the inhibition of the nicotinamide effect was -2.15%. Regarding `S=C(Nc1cccc(Cl)c1)Nc1ccc2cn[nH]c2c1`, the inhibition of the nicotinamide effect is 32.1% (active).

Take `CC1CN(S(=O)(=O)c2ccc(C(=O)Nc3sccc3C(N)=O)cc2)CC(C)O1` (configuration not stated): the inhibition of the nicotinamide effect was 0.65%.

On to `Cc1cccc(N=C2NN=C(c3c[nH]c4ccccc34)CS2)c1`, for which the inhibition of the nicotinamide effect was 5.95%. On to `COc1cc(C(=O)NNC(=O)c2ccc(S(=O)(=O)N3CCCCC3)cc2)cc(OC)c1OC`, for which the inhibition of the nicotinamide effect was -0.56%.

`CCc1ccc2c(c1)C(c1ccc([N+](=O)[O-])cc1)=NNC(c1ccccc1)=N2`: the inhibition of the nicotinamide effect is -1.67%.

Regarding `Cc1ccc(S(=O)(=O)Nc2ccccc2CNc2c(C)n(C)n(-c3ccccc3)c2=O)cc1`, the inhibition of the nicotinamide effect was 43% (active). Consider `CCOC(=O)NN1C(=O)c2ccccc2NC1c1cccc(O)c1` (configuration not stated), for which the inhibition of the nicotinamide effect was -1.57%. With `COCC(C)N=CC1=C(O)CC(C)(C)CC1=O` (configuration not stated), the inhibition of the nicotinamide effect is -1.64%. The same measure for `CCCn1c(=O)c2c(C(F)(F)F)cc(-c3cccs3)nc2n(CCC)c1=O`: 3.84%. With `CC12CCC(C(=O)N(c3cccc(Cl)c3)C1=O)C2(C)C` (configuration not stated) the figure was 3.45%. With `CCCCCOc1ccc(/C=C/C(=O)NCCc2nc3ccccc3[nH]2)cc1OC` the figure was 3.92%; with `CCOC(=O)C1CCN(C(=O)/C=C/c2cc(OC)c(OC)c(OC)c2)CC1`, -0.86%; with `Cn1cc([N+](=O)[O-])c(C(=O)Nc2cnn(Cc3ccc(F)cc3)c2)n1`, 10.4%. With `Cc1cccc(N2Cc3ccccc3C2=NC(=O)c2ccc(Cl)nc2)c1`, the inhibition of the nicotinamide effect is 34.6% (active).

As for `Cc1ccc(C(=O)OCc2nc(N)nc(Nc3ccccc3C)n2)cc1`, the inhibition of the nicotinamide effect is -3.73%.
